Assay results taken from ChEMBL document CHEMBL4373727, “Thienopyrimidinone Derivatives That Inhibit Bacterial tRNA (Guanine37-N1)-Methyltransferase (TrmD) by Restructuring the Active Site with a Tyrosine-Flipping Mechanism” (J Med Chem, 2019).
Converted amounts (≈) assume the structure as drawn. The source made the active and inactive calls. Unless noted, no cut-off for these calls is given here.

Tests used:
Staphylococcus aureus [1] = assay: Bactericidal activity against methicillin-resistant Staphylococcus aureus ATCC 43300 assessed as reduction in CFU at 1 to 4 times MIC90 incubated for 24 hrs; type: functional; conditions: ATCC 43300, 24 h, read-out: MBC99.9
[2] = biological target: T1, tRNA (guanine-N(1)-)-methyltransferase (Pseudomonas aeruginosa (strain ATCC 15692 / DSM 22644 / CIP 104116 / JCM14847 / LMG 12228 / 1C / PRS 101 / PAO1), UniProt Q9HXQ1); assay: Inhibition of Pseudomonas aeruginosa tRNA (guanine(37)-N1)-methyltransferase (Leu5 to Asp25 residues) expressed in Escherichia coli BL21 (DE3) Rosetta T1R cells assessed as reduction in S-adenosyl-L-homocysteine production preincubated for 15 mins followed by 1.5 uM of tRNALeu(CAG) substrate and SAM addition and measured after 45 mins by MTase-Glo assay
T1 sequence (Q9HXQ1 whole entry): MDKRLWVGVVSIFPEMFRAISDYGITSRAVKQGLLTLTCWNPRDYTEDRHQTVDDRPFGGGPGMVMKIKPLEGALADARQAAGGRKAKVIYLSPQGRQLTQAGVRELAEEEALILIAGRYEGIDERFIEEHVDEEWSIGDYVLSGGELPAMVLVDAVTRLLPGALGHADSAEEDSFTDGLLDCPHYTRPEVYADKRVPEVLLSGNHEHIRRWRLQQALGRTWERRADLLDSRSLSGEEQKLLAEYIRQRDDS
In short: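 MTase-Glo luminescence assay. 8 nM TrmD preincubated 15 min at ambient temperature with serially diluted inhibitor (0–500 μM) in 50 mM Tris-HCl pH 8.0, 80 mM NaCl, 1 mM MgCl2, 0.5 mM DTT, 0.01% Triton X-100. Reaction with 2 μM SAM and tRNALeu(CAG), 45 min at 37 °C. Detection 30 min in the dark, SAH read against a standard curve. IC50 by nonlinear regression. Two independent experiments in duplicate.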

[3] = tested on: Mycolicibacterium smegmatis; assay: Antibacterial activity against Mycolicibacterium smegmatis MC2 155 incubated for 24 hrs by serial broth microdilution method; type: functional; conditions: MC2 155, 24 h
In short: (§1)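 Growth read by OD600. MRSA in cation-adjusted Mueller–Hinton broth, M. smegmatis in complete 7H9. MIC50 and MIC90 are 50% and 90% growth inhibition versus drug-free controls. Two independent experiments, each in duplicate.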

Acinetobacter baumannii [4] = assay: Antibacterial activity against Acinetobacter baumannii ATCC 17961 incubated for 24 hrs by serial broth microdilution method; type: functional; conditions: ATCC 17961, 24 h
In short: (§2)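 Log-phase cultures from four colonies grown overnight at 37 °C, inoculated at ~5×10^5 cells/mL in cation-adjusted Mueller–Hinton broth with serially diluted compound. Grown 24 h at 37 °C, then OD600 read. MIC50/MIC90 are the concentrations giving 50%/90% growth inhibition relative to drug-free controls. Two independent experiments in duplicate.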

Escherichia coli [5] = assay: Antibacterial activity against Escherichia coli BW25113 incubated for 24 hrs by serial broth microdilution method; type: functional, organism-based; in short: as §2
Acinetobacter baumannii [6] = assay: Bactericidal activity against Acinetobacter baumannii ATCC 17961 assessed as reduction in CFU at 1 to 4 times MIC90 incubated for 24 hrs; type: functional; conditions: ATCC 17961, 24 h, read-out: MBC99.9
[7] = tested on: Mycobacterium tuberculosis; assay: Antibacterial activity against Mycobacterium tuberculosis ATCC 27294 incubated for 7 days by broth dilution method; type: functional; conditions: ATCC 27294, 168 h
In short: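 M. tuberculosis ATCC 27294 in complete 7H9 with 0.05% Tween 80, 0.5% glycerol and 10% ADC. Mid-log cells adjusted to OD600 0.1 and added 1:1 to 2-fold serial compound dilutions (highest 100 μM). Incubated 7 d at 37 °C with shaking at 80 rpm, then OD600 read. Isoniazid positive control. MIC50/MIC90 versus drug-free controls. Biological duplicates.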

Salmonella enteritidis [8] = assay: Antibacterial activity against Salmonella enteritidis ATCC 13076 incubated for 24 hrs by serial broth microdilution method; type: functional; conditions: Salmonella enterica subsp. enterica serovar Enteritidis; in short: as §2
Enterococcus faecalis [9] = assay: Antibacterial activity against Enterococcus faecalis ATCC 51299 at 100 uM incubated for 24 hrs; type: functional, organism-based
In short: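 Single-concentration screen in brain heart infusion broth. Log-phase cells at ~5×10^5 cells/mL were grown with 100 μM compound for 24 h at 37 °C. Growth was read as OD600 and expressed as a percentage of untreated wells. DMSO and blank controls were included.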

Erythrocyte = assay: Hemolytic activity in human RBC at 100 uM measured after 1 hr; type: ADME, cell-based
In short: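 Fresh human RBCs were PBS-washed and resuspended to OD600 24, then mixed 1:1 by volume with compound serially diluted in PBS. Incubated 1 h at 37 °C without shaking and centrifuged at 1000g for 15 min. Triton X-100 served as positive control. Run in triplicate.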

Klebsiella pneumoniae [10] = assay: Bactericidal activity against Klebsiella pneumoniae ATCC 13883 assessed as reduction in CFU at 1 to 4 times MIC90 incubated for 24 hrs; type: functional, organism-based
Salmonella enteritidis [11] = assay: Bactericidal activity against Salmonella enteritidis ATCC 13076 assessed as reduction in CFU at 1 to 4 times MIC90 incubated for 24 hrs; type: functional; conditions: Salmonella enterica subsp. enterica serovar Enteritidis
Streptococcus pneumoniae [12] = assay: Bactericidal activity against Streptococcus pneumoniae ATCC 49619 assessed as reduction in CFU at 1 to 4 times MIC90 incubated for 24 hrs; type: functional; conditions: ATCC 49619, 24 h, read-out: MBC99.9
Enterococcus faecalis [13] = assay: Antibacterial activity against Enterococcus faecalis ATCC 51299 incubated for 24 hrs by serial broth microdilution method; type: functional, organism-based
In short: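 Broth microdilution in brain heart infusion broth, ~5×10^5 cells/mL log-phase inoculum, serial compound dilutions, 24 h at 37 °C, OD600 read-out. MIC50/MIC90 are the concentrations giving 50%/90% growth inhibition relative to drug-free controls. Two independent experiments in duplicate.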

[14] = tested on: Mycolicibacterium smegmatis; assay: Bactericidal activity against Mycolicibacterium smegmatis MC2 155 assessed as reduction in CFU at 1 to 4 times MIC90 incubated for 24 hrs; type: functional; conditions: MC2 155, 24 h, read-out: MBC99.9
Escherichia coli [15] = assay: Bactericidal activity against Escherichia coli BW25113 assessed as reduction in CFU at 1 to 4 times MIC90 incubated for 24 hrs; type: functional, organism-based
Pseudomonas aeruginosa [16] = assay: Antibacterial activity against Pseudomonas aeruginosa PA14 incubated for 24 hrs by serial broth microdilution method; type: functional, organism-based; in short: as §2
Staphylococcus aureus [17] = assay: Antibacterial activity against methicillin-resistant Staphylococcus aureus ATCC 43300 at 100 uM incubated for 24 hrs; type: functional, organism-based
In short: (§3)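 Single-concentration growth screen: 100 μM test compound with log-phase bacteria at about 5×10^5 cells/mL. Incubation 24 h at 37 °C. Growth read by OD600 and given as percent of untreated control. MRSA was grown in cation-adjusted Mueller–Hinton broth. M. smegmatis was grown in complete Middlebrook 7H9. Ampicillin and kanamycin served as positive controls.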

Streptococcus pneumoniae [18] = assay: Antibacterial activity against Streptococcus pneumoniae ATCC 49619 incubated for 24 hrs by serial broth microdilution method; type: functional; conditions: ATCC 49619, 24 h
In short: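 Cultured in MH medium plus 3% defibrinated sheep blood at 37 °C, 5% CO2. Log-phase inoculum ~5×10^5 cells/mL was exposed to serial compound dilutions for 24 h. MIC50/MIC90 are relative to drug-free controls. Two independent experiments in duplicate.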

Streptococcus pneumoniae [19] = assay: Antibacterial activity against Streptococcus pneumoniae ATCC 49619 at 100 uM incubated for 24 hrs; type: functional, organism-based
In short: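 Single 100 μM screen in MH medium with 3% defibrinated sheep blood at 37 °C under 5% CO2, ~5×10^5 cells/mL, 24 h.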

[20] = tested on: Mycobacterium tuberculosis; assay: Bactericidal activity against Mycobacterium tuberculosis H37Rv assessed as reduction in CFU at 1 to 4 times MIC90 incubated for 7 days; type: functional; conditions: 168 h, read-out: MBC99.9
In short: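 Then plated on complete 7H10 agar for CFU. Inoculum plated at time zero. MBC99.9 is a 1000-fold CFU reduction versus the time-zero inoculum.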

Klebsiella pneumoniae [21] = assay: Antibacterial activity against Klebsiella pneumoniae ATCC 13883 incubated for 24 hrs by serial broth microdilution method; type: functional, organism-based; in short: as §2
[22] = tested on: Mycolicibacterium smegmatis; assay: Antibacterial activity against Mycolicibacterium smegmatis MC2 155 at 100 uM incubated for 24 hrs; type: functional, organism-based; in short: as §3
Pseudomonas aeruginosa [23] = assay: Bactericidal activity against Pseudomonas aeruginosa PA14 assessed as reduction in CFU at 1 to 4 times MIC90 incubated for 24 hrs; type: functional, organism-based
[24] = tested on: Mycobacterium tuberculosis; assay: Antibacterial activity against Mycobacterium tuberculosis ATCC 27294 at 100 uM incubated for 7 days; type: functional, organism-based
Enterococcus faecalis [25] = assay: Bactericidal activity against Enterococcus faecalis ATCC 51299 assessed as reduction in CFU at 1 to 4 times MIC90 incubated for 24 hrs; type: functional, organism-based
Staphylococcus aureus [26] = assay: Antibacterial activity against methicillin-resistant Staphylococcus aureus ATCC 43300 incubated for 24 hrs by serial broth microdilution method; type: functional; conditions: ATCC 43300, 24 h; in short: as §1

CCCCCCCCCCNCc1ccc(CNC(=O)c2csc3nc[nH]c(=O)c23)cc1
MBC (Staphylococcus aureus [1]): 34 µM (≈ 15.5 µg/mL)
IC50 [2]: 0.025 µM
MIC50 [3]: 13 µM (≈ 5.91 µg/mL)
MIC90 [3]: 18 µM (≈ 8.18 µg/mL)
MIC50 (Acinetobacter baumannii [4]): > 100 µM
MIC90 (Acinetobacter baumannii [4]): > 100 µM
MIC50 (Escherichia coli [5]): inactive
MIC90 (Escherichia coli [5]): inactive
MBC (Acinetobacter baumannii [6]): > 100 µM
MIC50 [7]: 22 µM (≈ 10 µg/mL)
MIC90 [7]: 43 µM (≈ 19.5 µg/mL)
MIC50 (Salmonella enteritidis [8]): inactive
MIC90 (Salmonella enteritidis [8]): inactive
Activity (Enterococcus faecalis [9]): Active
Activity (Erythrocyte): Non-Toxic
MBC99.9 (Klebsiella pneumoniae [10]): inactive
MBC99.9 (Salmonella enteritidis [11]): inactive
MBC (Streptococcus pneumoniae [12]): > 100 µM
MIC50 (Enterococcus faecalis [13]): inactive
MIC90 (Enterococcus faecalis [13]): inactive
MBC [14]: 36 µM (≈ 16.4 µg/mL)
MBC99.9 (Escherichia coli [15]): inactive
MIC50 (Pseudomonas aeruginosa [16]): inactive
MIC90 (Pseudomonas aeruginosa [16]): inactive
Activity (Staphylococcus aureus [17]): Active
MIC50 (Streptococcus pneumoniae [18]): 34 µM (≈ 15.5 µg/mL)
MIC90 (Streptococcus pneumoniae [18]): 56 µM (≈ 25.5 µg/mL)
Activity (Streptococcus pneumoniae [19]): Active
MBC [20]: 75 µM (≈ 34.1 µg/mL)
MIC50 (Klebsiella pneumoniae [21]): inactive
MIC90 (Klebsiella pneumoniae [21]): inactive
Activity [22]: Active
MBC99.9 (Pseudomonas aeruginosa [23]): inactive
Activity [24]: Active
MBC99.9 (Enterococcus faecalis [25]): inactive
MIC50 (Staphylococcus aureus [26]): 6 µM (≈ 2.73 µg/mL)
MIC90 (Staphylococcus aureus [26]): 8.5 µM (≈ 3.86 µg/mL)
